Columns and labels:
[1] = Degradation half life in human plasma at 1000 ng/ml by LC-MS/MS analysis; format: ADME, cell-free
How it was run: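 Pooled human plasma (3 donors) or pooled male Sprague-Dawley rat plasma, thawed at 37°C. Spiked to a nominal 1000 ng/mL final (0.2% DMSO, 0.4% acetonitrile final) and incubated at 37°C. Aliquots were snap-frozen at time points over 4 h (n=3 per time point). Quantified by LC-MS against a same-species blank-plasma calibration with a leucine enkephalin internal standard.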

[2] = Ratio of drug uptake in Sprague-Dawley rat brain to plasma at 27.5 mg/kg, ip after 1 hr by UPLC analysis; format: ADME, organism-based; settings: read-out: BPR
How it was run: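 Male Sprague-Dawley rats (250–306 g) got one ip dose of a suspension (10% v/v DMSO, 1% solutol HS-15 in 50 mM PBS, pH 7.4). Terminal cardiac-puncture heparinised plasma and whole brain were sampled over 24 h, n=3 rats per time point. Samples were extracted by protein precipitation and read by UPLC-MS/MS in positive ESI MRM with a diazepam internal standard. Parameters are non-compartmental; the time-averaged B/P comes from AUC0-24h.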

[3] = Toxicity in Sprague-Dawley rat model of neuropathic pain assessed as incidence of localized pain rat 30 mg/kg, ip administered as single dose measured up to 15 mins post injection; format: organism-based; settings: in vivo, 0.25 h

CCCCCCCC/C=C\CCCCCCCC(=O)N[C@H](CCCCN)C(=O)O.Cl
t1/2 [1]: > 17.03 h
Kp at 1 h [2]: 0.08
Activity [3]: Toxic
